From ChEMBL document CHEMBL3758162, “Synthesis, biological characterization and molecular modeling insights of spirochromanes as potent HDAC inhibitors” (Eur J Med Chem, 2016)

Key:
CYP1A2 = biological target: T1, CYP1A2 (Homo sapiens, UniProt P05177); assay: Inhibition of human CYP1A2 using 3-cyano-7-ethoxycoumarin as substrate at 10 uM after 15 mins by fluorimetric analysis; assay type: ADME; conditions: probe 3-cyano-7-ethoxycoumarin
T1 sequence (P05177 whole entry): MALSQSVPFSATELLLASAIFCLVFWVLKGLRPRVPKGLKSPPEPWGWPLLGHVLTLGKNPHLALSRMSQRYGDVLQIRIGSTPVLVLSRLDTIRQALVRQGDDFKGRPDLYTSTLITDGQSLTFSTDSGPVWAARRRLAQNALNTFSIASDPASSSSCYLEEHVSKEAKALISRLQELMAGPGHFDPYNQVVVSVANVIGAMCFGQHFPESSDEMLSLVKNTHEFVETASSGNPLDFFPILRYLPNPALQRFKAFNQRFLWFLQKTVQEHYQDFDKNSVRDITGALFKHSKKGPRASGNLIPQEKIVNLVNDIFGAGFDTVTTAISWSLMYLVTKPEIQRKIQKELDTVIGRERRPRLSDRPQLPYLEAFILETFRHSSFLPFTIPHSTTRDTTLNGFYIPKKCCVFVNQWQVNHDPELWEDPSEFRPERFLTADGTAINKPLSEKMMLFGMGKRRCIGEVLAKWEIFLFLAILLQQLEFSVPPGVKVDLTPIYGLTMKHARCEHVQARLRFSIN
Summary of the method: (§1)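 Test compounds at 10 µM in potassium phosphate buffer pH 7.4 with NADPH regenerating system (final 1.3 mM NADP⁺, 3.3 mM glucose 6-phosphate, 0.4 U/ml G6PDH); reaction started at 37 °C by adding Supersomes isoenzyme plus substrate. Enzyme and substrate amounts: CYP1A2 0.5 pmol, 5 µM CEC; CYP2C19 0.5 pmol, 25 µM CEC; CYP3A4 1 pmol, 50 µM BFC; CYP2D6 1.5 pmol, 1.5 µM AMMC. Stopped with acetonitrile/Tris base; fluorescence read; % inhibition versus enzyme without inhibitor; n≥2, mean.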

CYP2C19 = CYP2C19 (Homo sapiens, UniProt P33261); assay: Inhibition of human CYP2C19 using 3-cyano-7-ethoxycoumarin as substrate at 10 uM after 30 mins by fluorimetric analysis; assay type: ADME; conditions: probe 3-cyano-7-ethoxycoumarin; summary of the method: as §1
Sequence of CYP2C19 (P33261 whole entry): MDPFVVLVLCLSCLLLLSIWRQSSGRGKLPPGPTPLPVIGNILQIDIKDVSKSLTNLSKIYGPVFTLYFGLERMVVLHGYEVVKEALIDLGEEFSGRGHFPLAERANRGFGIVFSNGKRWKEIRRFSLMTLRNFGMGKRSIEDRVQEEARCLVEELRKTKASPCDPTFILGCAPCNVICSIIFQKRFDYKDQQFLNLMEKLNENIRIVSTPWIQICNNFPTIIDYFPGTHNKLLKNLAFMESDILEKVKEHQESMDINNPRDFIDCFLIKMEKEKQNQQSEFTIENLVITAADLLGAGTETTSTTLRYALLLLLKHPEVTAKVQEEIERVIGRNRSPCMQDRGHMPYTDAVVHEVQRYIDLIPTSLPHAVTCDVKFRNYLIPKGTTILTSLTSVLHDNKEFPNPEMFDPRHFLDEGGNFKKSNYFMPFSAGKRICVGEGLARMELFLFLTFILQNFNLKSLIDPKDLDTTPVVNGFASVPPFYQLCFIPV

CYP2D6 = CYP2D6 (Homo sapiens, UniProt P10635); assay: Inhibition of human CYP2D6 using 3-[2-(N,N-diethyl-N-methylamino)ethyl]-7-methoxy-4-methylcoumarin as substrate at 10 uM after 30 mins by fluorimetric analysis; assay type: ADME; summary of the method: as §1
Sequence of CYP2D6 (P10635 whole entry): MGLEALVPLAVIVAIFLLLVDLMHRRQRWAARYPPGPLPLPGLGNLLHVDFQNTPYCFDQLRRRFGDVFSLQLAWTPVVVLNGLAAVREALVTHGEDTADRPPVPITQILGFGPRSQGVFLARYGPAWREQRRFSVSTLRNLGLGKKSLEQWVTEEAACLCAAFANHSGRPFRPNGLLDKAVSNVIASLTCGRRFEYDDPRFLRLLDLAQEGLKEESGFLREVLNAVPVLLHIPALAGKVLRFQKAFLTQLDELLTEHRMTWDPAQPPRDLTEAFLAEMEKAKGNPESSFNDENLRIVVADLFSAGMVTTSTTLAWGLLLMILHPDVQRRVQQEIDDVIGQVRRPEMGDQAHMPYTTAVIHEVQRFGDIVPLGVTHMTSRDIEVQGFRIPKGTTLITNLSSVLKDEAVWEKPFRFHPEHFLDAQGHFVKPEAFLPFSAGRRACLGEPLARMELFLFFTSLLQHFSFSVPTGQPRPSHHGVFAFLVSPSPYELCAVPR

CYP3A4 = CYP3A4 (Homo sapiens, UniProt P08684); assay: Inhibition of human CYP3A4 using 7-benzyloxy-4-(trifluoromethyl)-coumarin as substrate at 10 uM after 30 mins by fluorimetric analysis; assay type: ADME; conditions: probe 7-benzyloxy-4-(trifluoromethyl)-coumarin; summary of the method: as §1
Sequence of CYP3A4 (P08684 whole entry): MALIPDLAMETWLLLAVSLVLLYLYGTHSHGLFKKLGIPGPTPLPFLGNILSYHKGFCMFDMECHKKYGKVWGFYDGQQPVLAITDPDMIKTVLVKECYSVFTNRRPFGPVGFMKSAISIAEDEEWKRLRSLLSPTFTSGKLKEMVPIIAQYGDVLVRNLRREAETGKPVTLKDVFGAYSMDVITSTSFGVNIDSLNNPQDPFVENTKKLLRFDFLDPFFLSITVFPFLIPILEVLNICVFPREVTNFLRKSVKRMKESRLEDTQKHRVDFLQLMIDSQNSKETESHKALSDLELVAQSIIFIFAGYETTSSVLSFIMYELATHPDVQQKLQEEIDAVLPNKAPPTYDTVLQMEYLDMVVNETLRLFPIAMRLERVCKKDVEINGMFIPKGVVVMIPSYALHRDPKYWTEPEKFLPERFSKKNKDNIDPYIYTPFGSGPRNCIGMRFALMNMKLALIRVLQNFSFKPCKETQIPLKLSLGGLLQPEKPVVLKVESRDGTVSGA

[1] = Metabolic stability in mouse liver microsomes assessed as compound remaining at 1 uM preincubated for 10 mins measured after 30 mins by LC-MS/MS analysis; assay type: ADME; conditions: liver microsomes, read-out: Stability
Summary of the method: (§2)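 Compound at 1 µM pre-incubated 10 min at 37 °C in potassium phosphate buffer pH 7.4 with 0.5 mg/mL mouse or human hepatic microsomes. Parent quantified by LC-MS/MS (ESI+, MRM, verapamil internal standard). % remaining = peak area at 30 min / area at 0 min × 100; n≥2, mean.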

[2] = Metabolic stability in human liver microsomes assessed as compound remaining at 1 uM preincubated for 10 mins measured after 30 mins by LC-MS/MS analysis; assay type: ADME; conditions: liver microsomes, read-out: Stability; summary of the method: as §2
Histone deacetylase = assay: Inhibition of HDAC in human HeLa cells nuclear extract using Fluor de lys as substrate after 15 mins by fluorometric analysis; assay type: cell-based
K562 = assay: Antiproliferative activity against human K562 cells assessed as cell viability after 72 hrs by CellTitre-Glo luminescent assay; assay type: functional, cell-based
A549 = assay: Antiproliferative activity against human A549 cells assessed as cell viability after 72 hrs by CellTitre-Glo luminescent assay; assay type: functional, cell-based
[3] = Antiproliferative activity against human HCT116 cells assessed as cell viability after 72 hrs by CellTitre-Glo luminescent assay; assay type: functional, cell-based, HCT-116
[4] = Solubility of the compound at pH 4.5; assay type: physicochemical; conditions: buffer

| Compound | inhibition at 0.25 h, 10 µM (CYP1A2) [%] | inhibition at 0.5 h, 10 µM (CYP2C19) [%] | inhibition at 0.5 h, 10 µM (CYP2D6) [%] | inhibition at 0.5 h, 10 µM (CYP3A4) [%] | remaining at 0.5 h, 1 µM [1] [%] | remaining at 0.5 h, 1 µM [2] [%] | IC50 (Histone deacetylase) [nM] | IC50 (K562; Homo sapiens, K562, 72 h) [nM] | IC50 (A549; Homo sapiens, A549, 72 h) [nM] | solubility [4] [µM] | IC50 (K562; k562) [nM] | IC50 (A549; a549) [nM] | IC50 ([3]; Homo sapiens, HCT-116, 72 h) [nM] | IC50 ([3]; hct-116) [nM] |
| --- | --- | --- | --- | --- | --- | --- | --- | --- | --- | --- | --- | --- | --- | --- |
| O=C(CCCCCCC(=O)Nc1ccccc1)NO [VORINOSTAT] | 25 | 69 | 25 | 35 | 82 | 93 |  |  |  |  |  |  |  |  |
| CC(=O)N1CCCC2(CC(=O)c3cc(/C=C/C(=O)NO)ccc3O2)C1 (racemic) |  |  |  |  |  |  | 207 | 5600 | 14500 |  |  |  | 3240 |  |
| O=C(/C=C/c1ccc2c(c1)C(=O)CC1(CCCNC1)O2)NO (racemic) |  |  |  |  |  |  | 136 | 555 | 714 |  |  |  | 228 |  |
| CCOC(=O)N1CCCC2(CC(=O)c3cc(/C=C/C(=O)NO)ccc3O2)C1 (racemic) |  |  |  |  |  |  | 232 | 936 | 2280 |  |  |  | 678 |  |
| O=C(/C=C/c1ccc2c(c1)C(=O)CC1(CCCN(C(=O)c3ccccc3)CC1)O2)NO (racemic) |  |  |  |  |  |  | 110 | 1110 | 3780 |  |  |  | 617 |  |
| O=C(/C=C/c1ccc2c(c1)C(=O)CC1(CCNC1)O2)NO (racemic) |  |  |  |  |  |  | 131 | 4140 | 2320 |  |  |  | 2270 |  |
| CCOC(=O)N1CC2(CC(=O)c3cc(/C=C/C(=O)NO)ccc3O2)C1 |  |  |  |  |  |  | 286 | 1880 | 4870 |  |  |  | 1230 |  |
| O=C(/C=C/c1ccc2c(c1)C(=O)CC1(CCCN(Cc3ccccc3)C1)O2)NO (single isomer, unassigned; (-)) |  |  |  |  |  |  | 84 |  |  |  | 441 | 1060 |  | 326 |
| O=C(/C=C/c1ccc2c(c1)C(=O)CC1(CCCN(Cc3ccccc3)C1)O2)NO (stereo in doubt; 33j) |  |  |  |  |  |  | 143 |  |  |  | 523 | 1460 |  | 447 |
| O=C(/C=C/c1ccc2c(c1)C(=O)CC1(CNC1)O2)NO |  |  |  |  |  |  | 228 | 2580 | 8580 |  |  |  | 3680 |  |
| O=C(/C=C/c1ccc2c(c1)C(=O)CC1(CCCN(C(=O)c3ccccc3)C1)O2)NO (racemic) |  |  |  |  |  |  | 165 | 2010 | 4130 |  |  |  | 1330 |  |
| CCOC(=O)N1CCC2(CC(=O)c3cc(/C=C/C(=O)NO)ccc3O2)C1 (racemic) |  |  |  |  |  |  | 150 | 721 | 837 |  |  |  | 351 |  |
| CC(=O)N1CCCC2(CC1)CC(=O)c1cc(/C=C/C(=O)NO)ccc1O2 (racemic) |  |  |  |  |  |  | 323 | 5180 | 20100 |  |  |  | 3510 |  |
| CC(=O)N1CC2(CC(=O)c3cc(/C=C/C(=O)NO)ccc3O2)C1 |  |  |  |  |  |  | 485 | 15100 | 47700 |  |  |  | 10500 |  |
| CC(=O)N1CCC2(CC(=O)c3cc(/C=C/C(=O)NO)ccc3O2)C1 (racemic) |  |  |  |  |  |  | 955 | > 50000 | > 50000 |  |  |  | > 50000 |  |
| CCOC(=O)N1CCCC2(CC1)CC(=O)c1cc(/C=C/C(=O)NO)ccc1O2 (racemic) |  |  |  |  |  |  | 300 | 1660 | 5750 |  |  |  | 1010 |  |
| O=C(/C=C/c1ccc2c(c1)C(=O)CC1(CCCNCC1)O2)NO (racemic) |  |  |  |  |  |  | 134 | 5990 | 3120 |  |  |  | 1080 |  |

More lines, main results first:

| inhibition at 0.25 h, 10 µM (CYP1A2) [%] | inhibition at 0.5 h, 10 µM (CYP2C19) [%] | inhibition at 0.5 h, 10 µM (CYP2D6) [%] | inhibition at 0.5 h, 10 µM (CYP3A4) [%] | remaining at 0.5 h, 1 µM [1] [%] | remaining at 0.5 h, 1 µM [2] [%] | IC50 (Histone deacetylase) [nM] | IC50 (K562; Homo sapiens, K562, 72 h) [nM] | IC50 (A549; Homo sapiens, A549, 72 h) [nM] | solubility [4] [µM] | IC50 (K562; k562) [nM] | IC50 (A549; a549) [nM] | Compound | IC50 ([3]; Homo sapiens, HCT-116, 72 h) [nM] | IC50 ([3]; hct-116) [nM] |
| --- | --- | --- | --- | --- | --- | --- | --- | --- | --- | --- | --- | --- | --- | --- |
|  |  |  |  |  |  | 81 | 376 | 1330 |  |  |  | O=C(/C=C/c1ccc2c(c1)C(=O)CC1(CN(C(=O)c3ccccc3)C1)O2)NO | 294 |  |
| 5 | 40 | 64 | 53 | 44 | 44 | 67 | 175 | 245 | > 500 |  |  | O=C(/C=C/c1ccc2c(c1)C(=O)CC1(CN(Cc3ccccc3)C1)O2)NO | 76 |  |
|  |  |  |  | 23 | 19 | 183 | 147 | 425 |  |  |  | Cn1cc(CN2CCCC3(CC(=O)c4cc(/C=C/C(=O)NO)ccc4O3)C2)c2ccccc21 (racemic) | 78 |  |
|  |  |  |  | 19 | < 30 | 114 | 46 | 260 |  |  |  | Cn1cc(CN2CCCC3(CC2)CC(=O)c2cc(/C=C/C(=O)NO)ccc2O3)c2ccccc21 (racemic) | 60 |  |
| 5 | 9 | 5 | 12 | 62 | 79 | 114 | 329 | 534 | > 500 |  |  | CN1CCCC2(CC1)CC(=O)c1cc(/C=C/C(=O)NO)ccc1O2 (racemic) | 98 |  |
|  |  |  |  |  |  | 187 | 533 | 2110 |  |  |  | O=C(/C=C/c1ccc2c(c1)C(=O)CC1(CCN(C(=O)c3ccccc3)C1)O2)NO (racemic) | 510 |  |
| 5 | 81 | 52 | 41 | 39 | 27 | 56 | 188 | 184 | > 500 |  |  | O=C(/C=C/c1ccc2c(c1)C(=O)CC1(CCCN(CCc3ccccc3)CC1)O2)NO (racemic) | 62 |  |
|  |  |  |  |  |  | 219 | 250 | 896 |  |  |  | O=C(/C=C/c1ccc2c(c1)C(=O)CC1(CN(CCc3ccccc3)C1)O2)NO | 220 |  |
|  |  |  |  |  |  | 119 | 198 | 357 |  |  |  | CN1CCC2(CC(=O)c3cc(/C=C/C(=O)NO)ccc3O2)C1 (racemic) | 146 |  |
|  |  |  |  | 19 | 16 | 1 | 106 | 157 |  |  |  | O=C(/C=C/c1ccc2c(c1)C(=O)CC1(CCCN(CCc3ccccc3)C1)O2)NO (racemic) | 52 |  |
|  |  |  |  | 8 | 16 | 85 | 51 | 180 |  |  |  | Cn1cc(CN2CCC3(CC(=O)c4cc(/C=C/C(=O)NO)ccc4O3)C2)c2ccccc21 (racemic) | 47 |  |
|  |  |  |  |  |  | 34 | 552 | 1160 |  |  |  | O=C(/C=C/c1ccc2c(c1)C(=O)CC1(CCCN(Cc3ccc(F)cc3)C1)O2)NO (racemic) | 372 |  |
|  |  |  |  | 25 | 11 | 149 | 144 | 333 |  |  |  | O=C(/C=C/c1ccc2c(c1)C(=O)CC1(CCCN(Cc3ccc(F)cc3)CC1)O2)NO (racemic) | 63 |  |
|  |  |  |  |  |  | 56 | 430 | 839 |  |  |  | O=C(/C=C/c1ccc2c(c1)C(=O)CC1(CCCN(Cc3ccccc3)C1)O2)NO (racemic) | 385 |  |
|  |  |  |  |  |  | 168 | 168 | 429 |  |  |  | CN1CC2(CC(=O)c3cc(/C=C/C(=O)NO)ccc3O2)C1 | 178 |  |
|  |  |  |  |  |  | 130 | 301 | 684 |  |  |  | O=C(/C=C/c1ccc2c(c1)C(=O)CC1(CN(Cc3ccc(F)cc3)C1)O2)NO | 190 |  |
|  |  |  |  |  |  | 196 | 283 | 642 |  |  |  | O=C(/C=C/c1ccc2c(c1)C(=O)CC1(CCN(Cc3ccc(F)cc3)C1)O2)NO (centres undefined) | 178 |  |
